# XBP1 UPR activ = activators of adaptive XBP1 UPR arm, primary screen, cell-based, CHO-XBP1 luciferase reporter, luminescence, uHTS. IRE1-XBP1 UPR activation; percent of tunicamycin response, DMSO as zero. activation, % at 20 µM. actives 0.33% (n = 330,000). AID 463104, 2010;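 active = versus positive control, 20 µM dose yields 30% or more activation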;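 also: 100% = tunicamycin at 10 µg/mL and 0% = DMSO only wells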
#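 Material – CHO cell line with stable XBP1 luciferase reporter · Buffer or medium – F12 plus 10% FBS · Compound – single point, 20 µM final compound, 1% DMSO · Schedule – 16-18 h cell attachment at 37 °C, then 6 h compound exposure · Signal – Steady-Glo luminescence read · Benchmarks – high control tunicamycin 10 µg/mL final, low control DMSO vehicle only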
# Lmaj promast = Leishmania major promastigote growth inhibition, primary screen | Leishmania major promastigotes, resazurin fluorescence viability | inhibition, % at 10 µM | actives 9% (n = 200,000) | AID 1063, 2008; in the data active = inhibition above about 50%;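 also: promastigotes grown with compound for 44 hours at 28 °C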
# CHOP inh = inhibitors of CHOP promoter induction, primary screen, cell-based, unfolded protein response, luciferase reporter | actives 3.8% (n = 220,000) | CHO-K1 CHOP-promoter luciferase, tunicamycin-induced, 15-18 h | inhibition, % at 10 µM;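 active = compounds that reduced the stress-induced luciferase reporter signal by more than about 70% of percent inhibition, limit read from the data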;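 also: 0% = tunicamycin plus vehicle and 100% = wells without tunicamycin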
# T cruzi inh = inhibitors of intracellular T. cruzi growth, primary screen, luminescence, NIH3T3 host cells | actives 1.4% (n = 300,000) | inhibition, % (test concentration not listed) | T. cruzi beta-gal in NIH3T3, 90 h | AID 1885, 2009;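 active = mean inhibition across valid replicates above about 55%, limit read from the data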;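 also: signal also drops with host cell toxicity which is not excluded here; 0% = plate median of DMSO wells and 100% = zero luminescence signal; higher percent means less beta-gal luminescence so fewer parasites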
#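 Read-out: Parasite load inhibition, % | Test system: Mouse NIH/3T3 fibroblasts infected with β-gal-expressing T. cruzi Tulahuen C4 | Amount: 5,000 cells/well | Medium: DMEM, 2% fetal bovine serum | Signal: GalScreen β-gal luminescence, detergent lysis, 60 min | Timing: 3 h attach, ≥90 h co-culture | Also added: Tulahuen C4 trypomastigotes, 5000/well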
# Dynein cargo inh = inhibitors of GR-EGFP nuclear translocation, primary screen, dynein cargo transport inhibitor project, imaging, high-content, 3617.4 mouse cells | actives 0.47% (n = 220,000) | test concentration mostly 20 µM; stimulated with dexamethasone, 1 µM; active compounds read low | z-score, hits read low;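 active = plate z-score of nuclear minus cytoplasmic receptor signal below a set negative limit, without overly bright fluorescence or cell loss, cut at about -3.5 in these data, passing the limit was not always enough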;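 also: z-score of nuclear minus cytoplasmic ring GR-EGFP intensity difference per well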
#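 Schedule: 48 h induction, then 1 h compound, then 30 min agonist, 37 °C. Buffer or medium: tetracycline-free induction medium containing charcoal-stripped FBS. Reagent: 1.0 µM final dexamethasone stimulus. Evaluation: nuclear versus cytoplasmic GR-EGFP signal, averaged per well. Signal: high-content fluorescence imaging after fixation.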
# CHOP UPR activ = activators of apoptotic CHOP UPR arm, primary screen, cell-based, CHO-CHOP luciferase reporter, luminescence, uHTS; UPR activation; percent of tunicamycin response over DMSO baseline; activation, % at 10 µM; actives 0.34% (n = 330,000); AID 449763, 2010;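 active = at 10 µM dose, activation of 40% or more, normalized to positive control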;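 also: 100% = tunicamycin at 10 µg/mL and 0% = DMSO alone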
#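 Test system: CHO-CHOP cells, stable luciferase reporter of PERK-eIF2a-CHOP signalling | Quantity: 500 CHO-CHOP cells per well | Buffer or medium: F12 plus 10% serum | Compound dosing: 10 µM single point, 0.5% DMSO | Schedule: 6 h compound treatment, 37 °C | Signal: Luciferase luminescence | Control set: Tunicamycin high control, DMSO low control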
# The depositor's hits bear a star; / = no result given. The entries come from a sample that favours hits as a whole.
SMILES,XBP1 UPR activ,Lmaj promast,CHOP inh,T cruzi inh,Dynein cargo inh,CHOP UPR activ
Cc1ccc(S(=O)(=O)N2CCC(C(=O)OCC(=O)NCc3cccc(Cl)c3)CC2)cc1C,0,/,/,/,/,0
COc1cccc(/C=N/Nc2nc3ccccc3[nH]2)c1OC,0,/,-29,-6,-0.54,6
COc1ccc2c(C)cc3n[nH]c(=S)n3c2c1,-3,/,23,-12,0.086,-2
Cc1ccc(NC(=O)CN2CCN(Cc3ccccc3)CC2)cc1F,-1,/,/,17,/,-1
O=C(C(c1ccccc1)c1ccccc1)N1CCN(Cc2ccc(Br)cc2)CC1,-2,26,81*,30,-1.3,-2
Cc1cccc(N2C(=O)/C(=C/c3cccnc3)SC2=S)c1,-1,/,33,-18,-1,-1
CC1CCC(C(C)C)C(OC(=O)C[n+]2cc(-c3ccc(Cl)cc3)n3c2CCC3)C1 (configuration not stated),2,/,-3,60*,0.34,0
CCCN(CC(=O)Nc1cc(Cl)ccc1Cl)C(=O)c1ccc2n[nH]nc2c1,-2,/,/,/,/,2
O=S(=O)(c1ccc(Cl)c(NC(=S)N/N=C/c2c(F)cccc2F)c1)N1CCOCC1,1,-2,25,26,0.18,9
Cc1cccc(NCC(=O)N/N=C/c2cccc(Br)c2)c1,4,-4,84*,-5,-0.58,1
C=CCOC(=O)C1=C[C@H](c2coc3ccccc3c2=O)C[C@H](OCCCCO)O1,0,/,/,-7,/,2
Cc1cc2c(cc1C)NC(=O)CC(C(F)(F)C(F)(F)C(F)(F)F)=N2,0,-2,73*,-16,0.36,1
Cc1ccc(S(=O)(=O)N2CCN(Cc3ccco3)CC2)c(C)c1,-1,/,/,1,/,2
COc1ccc2nc3cc(Cl)ccc3c(Nc3cc(CN4CCCC4)c(O)c(CN4CCCC4)c3)c2n1,-7,/,/,59*,/,2
CCCCCc1nnc(NC(=O)NS(=O)(=O)c2ccc(C)cc2)s1,-3,/,/,-9,/,2
Cn1c(/C=C/c2ccc(Br)cc2)c([N+](=O)[O-])c(=O)n(C)c1=O,0,/,/,11,/,4
CN(C)CCN=Cc1c(O)n(Cc2ccc3c(c2)OCO3)c(=O)c2ccccc12,-1,74*,6,46,-0.87,0
CC(C(=O)Nc1ccccc1C(=O)O)n1c(C(F)(F)F)nc2ccccc21 (configuration not stated),-3,1,6,71*,0.69,-2
COc1ccc(NS(=O)(=O)c2cc(N/C(=N\S(=O)(=O)c3ccccc3)c3ccc(F)cc3)ccc2Cl)cc1,1,76*,20,15,0.44,1
CN1/C(=C\C(=O)C[n+]2ccc3ccccc3c2)C(C)(C)c2ccccc21,0,100*,3,61*,0.016,2
CCOc1ccc(Oc2c(/C=N/NC(=O)COc3ccccc3OC)c(C)nn2-c2ccccc2)cc1,3,39,85*,32,0.34,1
CC(=O)Nc1c(C(=O)N2CCCCCC2)cnn1-c1ccccc1,1,-3,20,0,-1,0
CN(C)c1ccc(C2SCCN2C(=O)c2ccc([N+](=O)[O-])cc2)cc1 (configuration not stated),-3,-1,16,58*,-0.11,-1
Cc1cc(C(C)(C)C)oc1C(=O)NCCCNC(=O)c1oc(C(C)(C)C)cc1C,-2,-5,96*,27,0.63,-4
COc1ccccc1C1CCN(Cc2ccccc2)CC1,-3,/,/,21,/,0
SMILES,XBP1 UPR activ,Lmaj promast,CHOP inh,T cruzi inh,Dynein cargo inh,CHOP UPR activ
CSc1cccc(NC(=O)c2nnn(CC(=O)Nc3cc(C)cc(C)c3)c2N)c1,1,/,/,-8,/,2
Cc1ccccc1OCC(O)CN1CCN(C)CC1 (configuration not stated),-1,-12,8,63*,-0.13,-2
Cn1ccc(=S)c2ccccc21,1,88*,-15,-3,-0.014,31
N/C(=N\OC(=O)Oc1ccccc1)c1cccc([N+](=O)[O-])c1,-1,59*,-3,-8,-0.057,-2
CCCCN(CCCC)S(=O)(=O)c1ccc(NS(=O)(=O)c2ccc(NC(C)=O)cc2)cc1,-1,-12,93*,9,0.66,1
COc1ccc(CCC(=O)OCC(=O)Nc2c(C)n(C)n(-c3ccccc3)c2=O)cc1,-4,/,/,/,/,0
O=C(CNC(=O)c1ccccn1)N/N=C/c1ccc2c(c1)OCO2,5,63*,-13,10,-0.12,0
CC(C)CCN(C(=O)c1csnn1)C(C(=O)NC1CCCCC1)c1ccc(F)cc1 (configuration not stated),-3,/,/,3,/,0
CCOc1ccc(NC(=S)N(CCCN2CCOCC2)Cc2cn(C)c3ccccc23)cc1,1,60*,4,23,-0.41,0
COc1ccc(C(C)=O)cc1CSc1ccc(S(=O)(=O)N2CCCCC2)cn1,-3,/,/,/,/,0
CN(C)CCCOC(=O)c1ccccc1,-4,-3,-36,-8,0.16,0
Cc1ccc(CNC(=O)Nc2ccc3c(c2)N(C)C(=O)CS3)cc1,-2,7,8,2,-0.29,-1
COc1ccc(-c2nnn(CC(=O)NCc3ccc4c(c3)OCO4)n2)cc1OC,0,-3,21,-6,2.9,-1
CCN(CC)S(=O)(=O)c1ccc(-c2nnc(SCc3nnc(-c4ccccc4)o3)o2)cc1,1,6,57,-22,-0.57,-1
Cc1ccc(CNCC(O)(c2ccc(F)cc2)c2ccc(F)cc2)cc1,-1,8,86*,37,/,0
CCS(=O)(=O)Nc1ccc(-c2cc(-c3ccccc3)c3cc(C)ccc3n2)cc1,/,31,87*,20,1,/
CC(Sc1nc2ncc(Cl)cc2[nH]1)C(=O)NC1(C#N)CCCCC1 (configuration not stated),-3,/,/,/,/,-1
CCOC(=O)/C=C1\SC(C)C(=O)N1CC(=O)N(CCC#N)c1ccccc1 (configuration not stated),-1,/,/,/,/,-2
O=C(CN1CCCCCC1)N/N=C/c1cccc(Cl)c1Cl,0,62*,-27,-7,-0.038,0
CC1CC(C)(C)CC2(C1)NC(=S)N(c1ccccc1)N2 (configuration not stated),-4,4,70,-3,-0.31,0
Cc1ccc(SCc2nc3ccccc3n2CC(=O)Nc2ccccc2)cc1,-1,28,34,33,1.2,0
Cc1ccccc1CN1CCN(CC2CC3C=CC2C3)CC1 (configuration not stated),-6,87*,11,20,-0.52,-3
N#C/C(=C\c1cn(CC(=O)O)c2ccccc12)C(=O)NCc1ccccc1,-5,/,/,0,/,5
O=C1C2C3C=CC(C3)C2C(=O)N1CC1CCCO1 (configuration not stated),-1,-3,25,-11,-0.87,1
